{"source": "ChEMBL document CHEMBL1157305", "about": "“Serotonergic activity-guided phytochemical investigation of the roots of Angelica sinensis” (J Nat Prod, 2006)", "key": {"[1]": {"molecular_target": "T1, 5-hydroxytryptamine receptor 7 (Homo sapiens, UniProt P34969)", "T1 sequence (P34969 whole entry)": "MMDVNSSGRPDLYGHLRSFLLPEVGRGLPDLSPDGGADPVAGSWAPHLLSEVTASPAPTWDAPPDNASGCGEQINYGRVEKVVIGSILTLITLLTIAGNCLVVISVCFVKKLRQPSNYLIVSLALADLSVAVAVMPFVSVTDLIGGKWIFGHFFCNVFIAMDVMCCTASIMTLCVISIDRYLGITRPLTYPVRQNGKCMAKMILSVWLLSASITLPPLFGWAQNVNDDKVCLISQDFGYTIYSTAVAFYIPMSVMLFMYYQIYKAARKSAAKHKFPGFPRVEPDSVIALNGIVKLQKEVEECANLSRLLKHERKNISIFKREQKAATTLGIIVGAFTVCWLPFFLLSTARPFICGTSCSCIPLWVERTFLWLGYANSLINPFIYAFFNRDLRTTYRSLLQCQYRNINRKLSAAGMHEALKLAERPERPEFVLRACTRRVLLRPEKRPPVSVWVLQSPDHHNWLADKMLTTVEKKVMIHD", "test": "Displacement of [3H]LSD from human recombinant 5HT7 receptor expressed in CHO cells at 100 uM by liquid scintillation counting relative to control", "type": "cell-based", "method_in_brief": "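Membranes from confluent human 5-HT7-transfected CHO cells were lysed in hypotonic buffer at 4 °C and homogenized in TEM buffer. Protein was measured by Lowry. Binding used [3H]LSD (5 nM) in 75 mM Tris-HCl, 1.25 mM MgCl2, 1 mM EDTA, pH 7.4, for 1 h at 37 °C. Samples were filtered on PEI-presoaked filters and counted by liquid scintillation. Nonspecific binding was defined with 250 nM 5-HT.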"}, "[2]": {"molecular_target": "T1, 5-hydroxytryptamine receptor 7", "test": "Displacement of [3H]LSD from human recombinant 5HT7 receptor expressed in CHO cells by liquid scintillation counting", "type": "cell-based", "method_in_brief": "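Membranes from confluent CHO cells stably carrying human 5-HT7, grown in Ham's F-12 with 10% FBS. Cells lysed in hypotonic Tris/MgCl2/EDTA buffer at 4 °C, and membranes washed in TEM buffer. Incubated with 5 nM [3H]LSD for 1 h at 37 °C in 75 mM Tris-HCl, 1.25 mM MgCl2, 1 mM EDTA, pH 7.4. Filtered, then counted by scintillation. Nonspecific binding defined with 250 nM 5-HT. IC50 is the concentration giving 50% inhibition of binding.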"}}}
{"smiles": "C=C[C@@H](O)C#CC#C[C@@H](O)/C=C\\CCCCCCCCOC(C)=O", "values": [{"measurement": "inhibition", "setting": "[1]", "result": 49, "unit": "%"}, {"measurement": "IC50", "setting": "[2]", "result": 118, "unit": "µM"}]}
{"smiles": "CCC/C=C1\\OC(=O)C2=C1CC[C@@H](O)[C@@H]2O", "values": [{"measurement": "inhibition", "setting": "[1]", "result": 0, "unit": "%"}]}
{"smiles": "COc1cc(/C=C/C(=O)O)ccc1O", "values": [{"measurement": "inhibition", "setting": "[1]", "result": 41, "unit": "%"}]}
{"smiles": "C/C=C(/C)C(=O)OC(C)CCC1OC(=O)c2ccccc21", "note": "(stereo not given)", "values": [{"measurement": "inhibition", "setting": "[1]", "result": 21, "unit": "%"}]}
{"smiles": "CCCCNS(=O)(=O)c1ccccc1", "values": [{"measurement": "inhibition", "setting": "[1]", "result": 0, "unit": "%"}]}
{"smiles": "CCC/C=C1\\OC(=O)C2=C1CCC=C2", "values": [{"measurement": "inhibition", "setting": "[1]", "result": 33, "unit": "%"}]}
{"smiles": "COc1cc(C=O)ccc1O", "values": [{"measurement": "inhibition", "setting": "[1]", "result": 0, "unit": "%"}]}
{"smiles": "CCCCCCC/C=C\\[C@H](O)C#CC#CC(=O)CCOC", "values": [{"measurement": "inhibition", "setting": "[1]", "result": 69, "unit": "%"}, {"measurement": "IC50", "setting": "[2]", "result": "> 150", "unit": "µM"}]}
{"smiles": "CCC/C=C1\\OC(=O)C2=C1CCC(O)C2OC", "note": "(stereo not given)", "values": [{"measurement": "inhibition", "setting": "[1]", "result": 36, "unit": "%"}]}
{"smiles": "C=C[C@H](O)C#CC#C[C@@H](O)C1OC1CCCCCCC", "note": "(stereo not given in full)", "values": [{"measurement": "inhibition", "setting": "[1]", "result": 36, "unit": "%"}]}
{"smiles": "CC(C)=CCOc1c2occc2cc2ccc(=O)oc12", "values": [{"measurement": "inhibition", "setting": "[1]", "result": 57, "unit": "%"}]}
{"smiles": "CCC/C=C1\\OC(=O)C2=CC3CCC21[C@]1(OC(=O)c2ccccc21)[C@@H]3CCC", "note": "(stereo not given in full)", "values": [{"measurement": "inhibition", "setting": "[1]", "result": 19, "unit": "%"}]}
{"smiles": "CCC/C=C1\\OC(=O)C23C=CCCCC12C1(OC(=O)c2ccccc21)C3CCC", "note": "(stereo not given)", "values": [{"measurement": "inhibition", "setting": "[1]", "result": 24, "unit": "%"}]}
{"smiles": "COc1cc(/C=C/C(=O)OCC(O)C(OC)c2ccc(O)c(OC)c2)ccc1O", "note": "(stereo not given)", "values": [{"measurement": "inhibition", "setting": "[1]", "result": 31, "unit": "%"}]}
{"smiles": "CC/C=C\\C/C=C\\C/C=C\\CCCCCCCC(=O)OCC(O)COC(=O)CCCCCCCC/C=C\\C/C=C\\C=C\\CC", "note": "(stereo not given)", "values": [{"measurement": "inhibition", "setting": "[1]", "result": 0, "unit": "%"}]}
{"smiles": "COc1cc(/C=C/C(=O)OCCc2ccc(O)cc2)ccc1O", "values": [{"measurement": "inhibition", "setting": "[1]", "result": 71, "unit": "%"}, {"measurement": "IC50", "setting": "[2]", "result": 47.6, "unit": "µM"}]}
{"smiles": "CCC/C=C1\\OC(=O)c2ccccc21", "note": "[Z-butylidenephthalide]", "values": [{"measurement": "inhibition", "setting": "[1]", "result": 46, "unit": "%"}, {"measurement": "IC50", "setting": "[2]", "result": 127, "unit": "µM"}]}
{"smiles": "CCCCCCC/C=C\\[C@H](O)C#CC#C[C@@H](O)CC", "values": [{"measurement": "inhibition", "setting": "[1]", "result": 5, "unit": "%"}]}
{"smiles": "C=C[C@@H](O)C#CC#C[C@@H](O)/C=C\\CCCCCCC", "note": "[FALCARINDIOL]", "values": [{"measurement": "inhibition", "setting": "[1]", "result": 61, "unit": "%"}, {"measurement": "IC50", "setting": "[2]", "result": 118, "unit": "µM"}]}
{"smiles": "CC[C@H](/C=C/[C@@H](C)[C@H]1CC[C@H]2[C@@H]3CC=C4C[C@@H](O)CC[C@]4(C)[C@H]3CC[C@]12C)C(C)C", "values": [{"measurement": "inhibition", "setting": "[1]", "result": 0, "unit": "%"}]}
